The values that follow come from ChEMBL document CHEMBL3124803, “Integrating docking scores, interaction profiles and molecular descriptors to improve the accuracy of molecular docking: toward the discovery of novel Akt1 inhibitors” (Eur J Med Chem, 2014).

SMILES strings stand for the structures.

One test deals with HCT-116. In words: Cytotoxicity against human HCT116 cells assessed as growth inhibition after 72 hrs by MTT assay. The test is classed as functional, cell-based. As to conditions: HCT-116, 72 h. Summed up:
(§1)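 Cells exposed to compound for 72 h, then MTT added. Formazan crystals dissolved in DMSO and absorbance read at 570 nm. Run in triplicate in three independent experiments. IC₅₀ (50% cell growth inhibition) derived by dose-effect analysis.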
(In general: Tetrazolium dyes change colour on reduction, which living cells bring about.)

Test [1] has as its target RAC-alpha serine/threonine-protein kinase (Homo sapiens, UniProt P31749). Description: Inhibition of AKT1 (unknown origin) using ATP/eNOS as substrate incubated for 5 mins prior to substrate addition measured after 30 mins by fluorescence polarization assay. For orientation: Polarisation of emitted light reports the rotation of a fluorescent probe.
For a further test, the system named is OVCAR-8. In words: Cytotoxicity against human OVCAR8 cells assessed as growth inhibition after 72 hrs by MTT assay. The test is classed as functional, cell-based. The following applies: OVCAR-8, 72 h. The gist of the method: as §1

RAC-alpha serine/threonine-protein kinase, sequence (P31749 whole entry): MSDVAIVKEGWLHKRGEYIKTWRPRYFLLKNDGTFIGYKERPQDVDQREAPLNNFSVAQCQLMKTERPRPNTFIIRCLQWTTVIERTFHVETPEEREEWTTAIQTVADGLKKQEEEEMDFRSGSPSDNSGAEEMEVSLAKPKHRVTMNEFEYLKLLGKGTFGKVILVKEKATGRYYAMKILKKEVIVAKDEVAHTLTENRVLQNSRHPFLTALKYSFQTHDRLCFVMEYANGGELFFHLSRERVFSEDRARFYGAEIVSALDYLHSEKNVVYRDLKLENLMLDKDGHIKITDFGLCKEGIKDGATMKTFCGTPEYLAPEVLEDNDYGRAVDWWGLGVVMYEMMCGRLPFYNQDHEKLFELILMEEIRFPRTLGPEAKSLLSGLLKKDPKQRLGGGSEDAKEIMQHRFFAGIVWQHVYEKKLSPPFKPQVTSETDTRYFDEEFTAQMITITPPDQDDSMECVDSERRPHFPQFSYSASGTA

`NCC1(c2ccc(Cl)c(Cl)c2)CCN(c2cc(N)ncn2)CC1`: the values for the concentration for half-maximal inhibition (IC50) (in the test on HCT-116; in test [1]) were 19.8 µM and 4.32 µM, respectively.

As for `Nc1ncnc(N2CCN(C(=O)C(N)Cc3ccc(Cl)cc3)CC2)c1Br` (racemic), the 50% inhibitory concentration (IC50) with HCT-116 amounted to 5.15 µM; in the test with OVCAR-8, 22.7 µM; in test [1] it was 0.0077 µM.

Consider `Nc1ncnc(N2CCN(C(=O)C(N)Cc3ccc(Cl)cc3)CC2)c1Cl` (racemic), for which the 50% inhibitory concentration (IC50) with HCT-116 is 4.36 µM; with OVCAR-8 it was 26.1 µM; in test [1], 0.017 µM.

Consider `Nc1ncnc(N2CCN(C(=O)C(N)Cc3ccccc3)CC2)c1Br` (racemic), for which the figures for the IC50 (in the test on HCT-116; in test [1]) were 6.19 µM and 0.432 µM, respectively.

`CNc1cc(N2CCC(CN)(c3ccc(Cl)c(Cl)c3)CC2)ncn1`: the half-maximal inhibitory concentration (IC50) with HCT-116 was determined as 16.7 µM; in test [1], 1.83 µM.

Regarding `Nc1ncnc(N2CCN(C(=O)[C@@H](N)Cc3ccccc3)CC2)c1Cl`, the 50% inhibitory concentration (IC50) in the test with HCT-116 came to 28.7 µM; in test [1], 1.83 µM.

In general, IC50 refers to the concentration needed to halve the response being measured.
